# “And” between values parts separate entries of the source, which are not always exact repeats. Identical values can stand only once.
# Assays:
# Fibroblast = test: Multiplex assay against human fibroblast; format: toxicity, cell-based
# In short: (§1)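 Live cells carried four stains from seeding: Hoechst33342, BioTracker Green Microtubule Cytoskeleton Dye, MitoTracker Red and Annexin V Alexa Fluor 680. They were imaged on a CQ1 microscope at 37°C and 5% CO2 after compound addition. Using CellPathfinder machine-learning gating, cells were split into Hoechst high-intensity objects or normal cells, normal cells into healthy, pyknosed or fragmented nuclei, and pyknosed cells into mitotic or apoptotic; tubulin, mitochondrial-mass and membrane-permeability phenotypes are per cents of healthy-nucleus cells.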
# U2OS = test: Multiplex assay against U2OS; format: toxicity, cell-based; conditions: human; in short: as §1
# [1] = 24 h, 10 µM, compound concentration 10 uM
# [2] = 48 h, 1 µM, compound concentration 1 uM
# [3] = 48 h, 10 µM, compound concentration 10 uM
# [4] = 12 h, 1 µM, compound concentration 1 uM
# [5] = 12 h, 10 µM, compound concentration 10 uM
# [6] = 24 h, 1 µM, compound concentration 1 uM
smiles,measurement,setting,value
CCn1c(-c2ccncc2)cc2c1CCNC2=O,Population Mitotic Cells (%),Fibroblast; [1],92.86% and 57.69%
same,Population Normal (%),Fibroblast; [1],100%
same,Population Pyknosed Nuclei (%),Fibroblast; [1],15.64% and 13.47%
same,Population Tubulin-Different-Phenotype (%),Fibroblast; [1],10.32% and 17.07%
same,Total Cell Count,Fibroblast; [1],179 and 193
same,Population Apoptotic (%),Fibroblast; [2],33.33%
same,Population Fragmented Nuclei (%),Fibroblast; [2],17.79% and 7.69%
same,Population Healthy Nuclei (%),Fibroblast; [2],75% and 86.54%
same,Population Hoechst High Intensity Objects (%),Fibroblast; [2],0%
same,Population Membrane Permeable-Phenotype (%),Fibroblast; [2],3.85% and 5%
same,Population Mitotic Cells (%),Fibroblast; [2],66.67%
same,Population Normal (%),Fibroblast; [2],100%
same,Population Pyknosed Nuclei (%),Fibroblast; [2],7.21% and 5.77%
same,Population Tubulin-Different-Phenotype (%),Fibroblast; [2],23.08% and 22.22%
same,Total Cell Count,Fibroblast; [2],208
same,Population Apoptotic (%),Fibroblast; [3],11.76% and 35.14%
same,Population Fragmented Nuclei (%),Fibroblast; [3],16.11% and 6.99%
same,Population Healthy Nuclei (%),Fibroblast; [3],65% and 73.12%
same,Population Hoechst High Intensity Objects (%),Fibroblast; [3],0%
same,Population Membrane Permeable-Phenotype (%),Fibroblast; [3],0% and 11.03%
same,Population Mitochondria Different-Phenotype (%),Fibroblast; [3],20.51% and 11.76%
same,Population Mitotic Cells (%),Fibroblast; [3],88.24% and 64.86%
same,Population Normal (%),Fibroblast; [3],100%
same,Population Pyknosed Nuclei (%),Fibroblast; [3],18.89% and 19.89%
same,Population Tubulin-Different-Phenotype (%),Fibroblast; [3],6.84% and 18.38%
same,Total Cell Count,Fibroblast; [3],180 and 186
same,Population Apoptotic (%),U2OS; [4],53.12% and 58.33%
same,Population Fragmented Nuclei (%),U2OS; [4],2.21% and 6.71%
same,Population Healthy Nuclei (%),U2OS; [4],88.95% and 78.66%
same,Population Hoechst High Intensity Objects (%),U2OS; [4],0%
same,Population Membrane Permeable-Phenotype (%),U2OS; [4],0.93% and 4.65%
same,Population Mitochondria Different-Phenotype (%),U2OS; [4],0.31% and 6.98%
same,Population Mitotic Cells (%),U2OS; [4],46.88% and 41.67%
same,Population Normal (%),U2OS; [4],100%
same,Population Pyknosed Nuclei (%),U2OS; [4],8.84% and 14.63%
same,Population Tubulin-Different-Phenotype (%),U2OS; [4],1.24% and 3.88%
same,Total Cell Count,U2OS; [4],362 and 164
same,Population Apoptotic (%),U2OS; [5],43.94% and 36.59%
same,Population Fragmented Nuclei (%),U2OS; [5],4.31% and 5.7%
same,Population Healthy Nuclei (%),U2OS; [5],69.8% and 68.35%
same,Population Hoechst High Intensity Objects (%),U2OS; [5],0%
same,Population Membrane Permeable-Phenotype (%),U2OS; [5],3.93% and 8.33%
same,Population Mitochondria Different-Phenotype (%),U2OS; [5],0% and 6.48%
same,Population Mitotic Cells (%),U2OS; [5],56.06% and 63.41%
same,Population Normal (%),U2OS; [5],100%
same,Population Pyknosed Nuclei (%),U2OS; [5],25.88% and 25.95%
same,Population Tubulin-Different-Phenotype (%),U2OS; [5],2.25% and 1.85%
same,Total Cell Count,U2OS; [5],255 and 158
same,Population Apoptotic (%),U2OS; [6],59.26% and 60%
same,Population Fragmented Nuclei (%),U2OS; [6],3.6% and 7.14%
same,Population Healthy Nuclei (%),U2OS; [6],75.58% and 63.1%
same,Population Hoechst High Intensity Objects (%),U2OS; [6],0%
same,Population Membrane Permeable-Phenotype (%),U2OS; [6],1.02% and 6.6%
same,Population Mitochondria Different-Phenotype (%),U2OS; [6],0% and 13.21%
same,Population Mitotic Cells (%),U2OS; [6],40.74% and 40%
same,Population Normal (%),U2OS; [6],100%
same,Population Pyknosed Nuclei (%),U2OS; [6],20.82% and 29.76%
same,Population Tubulin-Different-Phenotype (%),U2OS; [6],1.02% and 5.66%
same,Total Cell Count,U2OS; [6],389 and 168
same,Population Apoptotic (%),U2OS; [1],46.96% and 46.84%
same,Population Fragmented Nuclei (%),U2OS; [1],11.97% and 16.77%
same,Population Healthy Nuclei (%),U2OS; [1],43.63% and 34.16%
same,Population Hoechst High Intensity Objects (%),U2OS; [1],0%
same,Population Membrane Permeable-Phenotype (%),U2OS; [1],1.77% and 9.09%
same,Population Mitochondria Different-Phenotype (%),U2OS; [1],0% and 9.09%
same,Population Mitotic Cells (%),U2OS; [1],53.04% and 53.16%
same,Population Normal (%),U2OS; [1],100%
same,Population Pyknosed Nuclei (%),U2OS; [1],44.4% and 49.07%
same,Population Tubulin-Different-Phenotype (%),U2OS; [1],3.54% and 5.45%
same,Total Cell Count,U2OS; [1],259 and 161
same,Population Apoptotic (%),U2OS; [2],67.24% and 64.84%
same,Population Fragmented Nuclei (%),U2OS; [2],5.9% and 9.91%
same,Population Healthy Nuclei (%),U2OS; [2],56.11% and 49.1%
same,Population Hoechst High Intensity Objects (%),U2OS; [2],0%
same,Population Membrane Permeable-Phenotype (%),U2OS; [2],3.5% and 6.42%
same,Population Mitochondria Different-Phenotype (%),U2OS; [2],0% and 4.59%
same,Population Mitotic Cells (%),U2OS; [2],32.76% and 35.16%
same,Population Normal (%),U2OS; [2],100%
same,Population Pyknosed Nuclei (%),U2OS; [2],37.99% and 40.99%
same,Population Tubulin-Different-Phenotype (%),U2OS; [2],7.39% and 6.42%
same,Total Cell Count,U2OS; [2],458 and 222
same,Population Apoptotic (%),U2OS; [3],66.29% and 76.67%
same,Population Fragmented Nuclei (%),U2OS; [3],10.3% and 11.18%
same,Population Healthy Nuclei (%),U2OS; [3],14.59% and 9.87%
same,Population Hoechst High Intensity Objects (%),U2OS; [3],0% and 0.65%
same,Population Mitochondria Different-Phenotype (%),U2OS; [3],0%
same,Population Mitotic Cells (%),U2OS; [3],33.71% and 23.33%
same,Population Normal (%),U2OS; [3],100% and 99.35%
same,Population Pyknosed Nuclei (%),U2OS; [3],75.11% and 78.95%
same,Population Tubulin-Different-Phenotype (%),U2OS; [3],23.53% and 26.67%
same,Total Cell Count,U2OS; [3],233 and 153

# From ChEMBL document CHEMBL5724801, “EUbOPEN Chemogenomics Library - Multiplex” (2024)
